Calls of active or inactive are those of the source. The rule behind the calls is not given here.
Experiments:
[1] = species on record: Rattus norvegicus; test: Concentration required for the maximal release of state 4 respiration of rat liver mitochondria using succinate as substrate; type: functional
In short: (§1)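 Rat liver mitochondria isolated by a prior method, about 0.7 mg/mL in most runs. Medium: 200 mM sucrose, 2 mM MgCl2, 1 mM EDTA, 10 mM potassium phosphate pH 7.2, 25 °C. Substrate 10 mM succinate plus rotenone 1 μg/mg protein. O2 uptake in state 4 followed by Clark electrode after compound addition. Value is the concentration giving maximal release of respiration.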

[2] = species on record: Rattus norvegicus; test: Concentration required for the maximal release of state 4 respiration of rat liver mitochondria, relative to N'-Benzoyl-hydrazinecarbodithioic acid nonyl ester; type: functional, organism-based
[3] = species on record: Rattus norvegicus; test: Concentration required for the maximal release of state 4 respiration of rat liver mitochondria using succinate as substrate; Inactive; type: functional; in short: as §1

Row | SMILES | C100 [1] | RA [2] | C100 [3]
1 | CCCCCCCCCS/C(S)=N/NC(=O)c1ccc(Cl)c(Cl)c1 | 1.93 µM | 82 | 
2 | CCCCCCCCCS/C(S)=N/NCc1ccccc1 | 8350 µM | 0.02 | 
3 | CCCCCCCCCS/C(S)=N/N(C)C(=O)c1ccccc1 | 112 µM | 1.3 | 
4 | CCCCCCCCCS/C(S)=N/NC(=O)c1ccc(N(C)C)cc1 | 6.9 µM | 23 | 
5 | CCCCCCCCCS/C(S)=N/NC(=O)c1ccc(OC)cc1 | 2.46 µM | 65 | 
6 | CCCCCCCCCS/C(S)=N/NC(=O)c1ccccc1 | 1.59 µM | 100 | 
7 | CCCCCCCCCS/C(S)=N/NC(C)=O | 457 µM | 0.61 | 
8 | CCCCCCCCCS/C(=N/NC(=O)c1ccccc1)SC | 30.1 µM | 9.3 | 
9 | CCCCCCCCCSC(=S)N(C)NC(=O)c1ccccc1 | 40.3 µM | 6.9 | 
10 | CCCCCCCCCS/C(S)=N/N=C/c1ccccc1 | 604 µM | 0.26 | 
11 | CCCCCCCCCS/C(S)=N/NC(=O)c1ccc([N+](=O)[O-])cc1 | 1.27 µM | 125 | 
12 | CCCCCCCCCS/C(S)=N/Cc1ccccc1 | 360 µM | 0.44 | 
13 | CCCCCCCCCS/C(S)=N/NC(=O)c1ccc(Cl)cc1 | 1.46 µM | 109 | 
14 | CCCCCCCCCSC(=S)N(C)N(C)C(=O)c1ccccc1 |  | 0 | inactive
15 | CCCCCCCCCS/C(S)=N/NC(=O)c1ccc(F)cc1 | 1.57 µM | 101 | 
16 | CCCCCCCCCS/C(S)=N/c1ccccc1 |  | 0 | inactive
17 | CCCCCCCCCS/C(S)=N/NC(=O)c1cccc2ccccc12 | 3.36 µM | 47 | 
18 | CCCCCCCCCS/C(S)=N/NC(=O)c1ccccn1 | 1.42 µM | 112 | 
19 | CCCCCCCCCSC(=S)NC(=O)c1ccccc1 | 27.9 µM | 5.7 | 
20 | CCCCCCCCCS/C(S)=N/Nc1ccccc1 | 1530 µM | 0.1 | 
21 | CCCCCCCCCS/C(S)=N/NC(=O)C1CCCCC1 | 4.52 µM | 35 | 
22 | CCCCCCCCCS/C(=N/N(C)C(=O)c1ccccc1)SC |  | 0 | inactive
